Test results: ChEMBL document CHEMBL4765343, “Design and synthesis of novel SCM-198 analogs as cardioprotective agents: Structure-activity relationship studies and biological evaluations” (Eur J Med Chem, 2020)
Calls of active or inactive are those of the source. The rule behind the calls is not given here.

What was measured:
[1] = system: H9c2; assay: Antioxidant activity in rat H9c2 cells assessed as protection against H2O2-induced hypoxic injury by measuring cell viability at 1 uM preincubated for 4 hrs followed by H2O2 stimulation for 1 hr by MTT assay relative to control; format: functional
Summary of the method: (§1)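 H9c2 cells at 1 × 10^5 cells/mL, 100 μL per well in triplicate, left 18 h. Compound diluted in DMSO; DMSO alone as negative control. 4 h pretreatment, then 400 nM H2O2 for 1 h. Medium removed and MTT added for 2-4 h, formazan dissolved in DMSO, absorbance at 570 nm. Medium-only wells gave the blank.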

[2] = system: H9c2; assay: Antioxidant activity in rat H9c2 cells assessed as protection against H2O2-induced hypoxic injury by measuring cell viability at 10 uM preincubated for 4 hrs followed by H2O2 stimulation for 1 hr by MTT assay relative to control; format: functional; summary of the method: as §1
[3] = system: H9c2; assay: Antioxidant activity in rat H9c2 cells assessed as protection against H2O2-induced hypoxic injury by measuring cell viability preincubated for 4 hrs followed by H2O2 stimulation for 1 hr by MTT assay relative to control; format: functional; conditions: time 5 hrs, read-out: ED50 (the source's name)
Summary of the method: (§2)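 ED50 taken from log dose against % viability. Viability also reported at the EC50 concentration. Means ± SEM from three independent experiments.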

[4] = system: H9c2; assay: Antioxidant activity in rat H9c2 cells assessed as protection against H2O2-induced hypoxic injury by measuring cell viability at ED50 concentration preincubated for 4 hrs followed by H2O2 stimulation for 1 hr by MTT assay relative to control; format: functional; conditions: time 5 hrs; summary of the method: as §2
[5] = system: H9c2; assay: Cytoprotective activity against H2O2-induced injury in rat H9c2 cells assessed as reduction in LDH release at 10 uM preincubated for 4 hrs followed by H2O2 stimulation for 1 hr by LDH assay; format: functional, cell-based; conditions: time 5.0 hrs
Summary of the method: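 Cells at 5 × 10^4 per well in triplicate, 18 h, then 4 h compound and 1 h H2O2. Model wells had H2O2 without compound; controls had DMSO. 50 μL medium mixed with 2X LDH assay buffer, kept in the dark at 22-25 °C for 10-30 min, read at 490-520 nm. Activity blank-subtracted, normalised to BCA protein of the lysed cells, and expressed relative to model wells.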

[6] = system: H9c2; assay: Antiapoptotic activity in rat H9c2 cells assessed as restoration of H2O2-induced bcl-2 downregulation at 10 uM preincubated for 4 hrs followed by H2O2 stimulation for 1 hr by Western blotting analysis; format: functional, cell-based; conditions: time 5.0 hrs
Summary of the method: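 Serum-starved (12 h) H9c2 cells were pretreated 4 h, then exposed to 500 nM H2O2 in DMEM for 1 h. Lysis on ice with protease/phosphatase inhibitors, then 13,000 g at 4 °C for 15 min. 20 μg protein run on 8-12% SDS-PAGE and blotted to PVDF. Probed overnight at 4 °C for caspase-3, pro-caspase-3, Bcl-2 and GAPDH, with chemiluminescent detection.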

SMILES	Activity [1] [%]	Activity [2] [%]	EC50 [3] [nM]	Activity [4] [%]	Activity [5]	Activity [6]
COc1ccc(C(=O)OCCCCNC(=N)N)c(OC)c1OC	49.2	57.8	–	–	–	–
COc1cc(OC)c(C(=O)OCCCCNC(=N)N)c(OC)c1	55.2	53.4	–	–	–	–
N=C(N)NCCCCOC(=O)c1ccncc1	54	53.2	–	–	–	–
N=C(N)NCCCCOC(=O)c1c(F)cc(F)cc1F	69.6	60.7	–	–	–	–
COc1cc(C(=O)OCCN(C)C)cc(OC)c1O	47.8	48.5	–	–	–	–
Cc1cccc(C(=O)OCCCCNC(=N)N)c1	64.4	65.8	156	57.4	inactive	–
N=C(N)NCCCCOC(=O)c1ccco1	51.1	53.2	–	–	–	–
N=C(N)NCCCCOC(=O)c1ccc2[nH]ccc2c1	51.8	58.9	–	–	–	–
COc1cc(C(=O)OCCCCNC(=N)N)ccc1OC(C)=O	63.4	56.4	–	–	–	–
COc1cc(C(=O)OCCOCCNC(=N)N)cc(OC)c1O	63.4	69.8	151	58.8	–	inactive
CC(=O)Oc1cccc(C(=O)OCCCCNC(=N)N)c1	59.7	62.8	–	–	–	–
N=C(N)NCCCCOC(=O)C12CC3CC(CC(C3)C1)C2	58.2	56.8	–	–	–	–
N=C(N)NCCCCO	46.8	51.4	–	–	–	–
COc1cc(C(=O)OCCCN(C)C)cc(OC)c1O	55.2	61.7	–	–	–	–
COc1cc(C(=O)OCCCCCCNC(=N)N)cc(OC)c1O	53.4	58.9	–	–	–	–
COc1cc(C(=O)OCCCCN)cc(OC)c1O	56.3	56.2	–	–	–	–
COc1ccc(OC)c(C(=O)OCCCCNC(=N)N)c1	53.3	57.7	–	–	–	–
COc1cc(C(=O)OCCCCCNC(=N)N)cc(OC)c1O	58.9	50.1	–	–	–	–
